# Source: PubChem (several laboratories)
# Hits are enriched below; roughly 4% of the tested compounds scored in any of these assays.
# TAAR1 antagonist – antagonists of human TAAR1; Q96RJ0; CHO RD-HGA16 TAAR1, Fluo-8 calcium fluorescence, antagonist; inhibition, % at 3 µM; hit rate 1.5% among 360,000;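 active means inhibition above a per-plate cutoff, the mean inhibition of test compounds on that plate plus 3 SD, cut at about 49% in these data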;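 further: 0% = DMSO plus EC80 beta-PEA response and 100% = DMSO alone without agonist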
#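 Test system: RD-HGA16 CHO cells with stable hTAAR1 and Gα16 / Probe or stimulus: EC80 β-phenethylamine stimulus / Times: seeding 17-24 h prior, 75-min 37 °C, 30-min RT dye loading / Detection: Fluo-8 calcium-sensitive fluorescence / Read-out basis: % inhibition scaled between DMSO and EC80 PEA controls / Repeats: singlicate, one well per test compound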
# OX1R antag-1 – antagonists of human orexin 1 receptor (OX1R) | OX1R-expressing cells, FRET antagonist read-out | inhibition, % at 6.6 µM | hit rate 1.8% among 330,000; in the data active means inhibition mostly above about 38%, no sharp cut-off; inactive means mostly below about 40%;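 further: 0% = agonist challenge alone and 100% = reference antagonist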
# Target sequence (O43613 whole entry, looked up): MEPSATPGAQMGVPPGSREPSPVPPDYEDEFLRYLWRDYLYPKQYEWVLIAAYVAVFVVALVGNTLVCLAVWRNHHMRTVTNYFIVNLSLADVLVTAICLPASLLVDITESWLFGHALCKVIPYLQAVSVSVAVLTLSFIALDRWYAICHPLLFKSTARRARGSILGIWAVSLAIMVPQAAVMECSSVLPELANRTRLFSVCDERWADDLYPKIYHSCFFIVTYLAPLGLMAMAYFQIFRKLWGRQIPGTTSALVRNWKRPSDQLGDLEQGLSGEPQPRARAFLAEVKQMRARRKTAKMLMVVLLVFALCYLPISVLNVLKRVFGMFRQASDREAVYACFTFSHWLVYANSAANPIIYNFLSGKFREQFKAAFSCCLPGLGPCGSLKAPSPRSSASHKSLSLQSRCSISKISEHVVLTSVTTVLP
# CHO parental Ca – counter-screen for OX1R antagonists: effect in parental CHO cells. parental CHO-K1, ATP-induced calcium, Fluo-8 fluorescence. inhibition, % at 5.6 µM. hit rate 0.63% among 330,000. AID 463079;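 active means inhibition above that plate's mean sample inhibition plus 3 SD, cut at about 26% in these data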;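 further: 0% = ATP-challenged DMSO wells and 100% = DMSO wells without ATP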
#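 material = parental CHO cells | also added = ATP as calcium-mobilizing challenge | dosing = single point at 5.6 µM | detection = intracellular calcium via Fluo-8 no-wash fluorescent dye | read-out = % inhibition | benchmarks = low control ATP plus DMSO, high control DMSO only | repeats = one well per compound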
# TAAR1 ag – agonists of human TAAR1 | hit rate 0.99% among 360,000 | CHO RD-HGA16 TAAR1, Fluo-8 calcium fluorescence; vehicle wells 0%, saturating PEA agonist 100% | activation, % at 3 µM | Q96RJ0;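 active means activation above the mean activation of all test compounds in the run plus 3 SD, cut at about 38% in these data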
#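 System: CHO-derived RD-HGA16 cells with stable Gα16 and human TAAR1 / Times: 17-24 h plating, Fluo-8 75 min 37 °C, 30 min RT / Technique: calcium-sensitive Fluo-8 signal, excitation 470-495, emission 515-575 nm / Measure: % activation relative to PEA EC100 response / Benchmarks: DMSO and PEA EC100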
# OX1R antag-2 – antagonists of human orexin 1 receptor; hit rate 0.43% among 330,000; inhibition, % at 5 µM; AID 434989; O43613; CHO/OX1R cells, Fluo-8 calcium fluorescence, orexin A;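 active means inhibition above its plate's threshold, mean inhibition of all tested compounds on the plate plus 3 SD, cut at about 37% in these data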;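 further: 0% = orexin A challenge wells and 100% = SB-334867-A antagonist wells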
# NTR1 ag – agonists of human neurotensin receptor NTR1; AID 493036; activation, % at 20 µM; P30989; NTR1-U2OS beta-arrestin-GFP spot imaging, agonist mode; hit rate 0.17% among 330,000;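 active means activation at or above 40% of the spot to cytoplasm intensity ratio, with at least 20 cells analyzed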;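 further: 0% = DMSO without peptide and 100% = 100 nM NTR1 peptide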
# * = called active by the depositor; nt = no result shown.
SMILES,TAAR1 antagonist,OX1R antag-1,CHO parental Ca,TAAR1 ag,OX1R antag-2,NTR1 ag
CC1Cc2cc(-c3csc(NC(=O)Cc4cccs4)n3)ccc2N1S(C)(=O)=O (stereo not drawn),61*,17,14,17,30,17
COc1ccc(CCNC(=O)CCS(=O)(=O)c2cccc3nsnc23)cc1OC,0,77*,-16,1,-19,1
O=C(NCCc1nnc2ccc(NCCCN3CCOCC3)nn12)c1ccccc1F,-13,7,13,0,0,0
O=C(CNc1cccc(S(=O)(=O)N2CCCCCC2)c1)Nc1cccc([N+](=O)[O-])c1,56*,7,-1,9,32,2
CC(C)(C)S(=O)(=O)N1C[C@@H]2CC(=O)C=C2[C@H]1CCO,-23,nt,nt,2,nt,nt
CCOc1ccccc1NC(=O)CSc1nc2nc(-c3cccs3)cc(C(F)(F)F)c2c(=O)[nH]1,-17,47*,-18,-2,-24,9
CCN1C(=O)C(CC(=O)Nc2ccc(OC)cc2)N(Cc2ccc(OC)c(OC)c2)C1=S (stereo not drawn),-29,2,-16,9,-24,0
COc1ccc(/C=C2\SC(=S)NC2=O)cc1OS(=O)(=O)c1ccc(NC(C)=O)cc1,-7,nt,nt,2,nt,nt
COC(=O)c1cc2c(c3c4cc(F)ccc4n(S(=O)(=O)c4ccc(C)cc4)c13)C(=O)N(C)C2,-5,nt,nt,-2,nt,nt
O=C1C(Cl)=C(Nc2ccc3cn[nH]c3c2)C(=O)c2ccccc21,62*,54*,64*,-4,59*,nt
CCOc1ccccc1C(=O)NCC(=O)O,-26,3,-6,1,0,-1
CC1=NN(c2ccccc2)C(=O)/C1=C\C=C1\N(C)c2ccccc2C1(C)C,19,33,24,54*,50*,6
Cc1c(NC(=O)c2ccc3c(c2)OCO3)cccc1-c1nc2ccccc2o1,17,52*,-25,9,-5,-1
O=C(c1cc(COc2cccc(C(F)(F)F)c2)on1)N1CCC(c2ccccc2)CC1,-39,1,-16,2,-39,3
C[C@H](O)[C@@H]1CN2CCc3c([nH]c4c(-c5ccccc5)cccc34)[C@@H]2C[C@@H]1N(C)C(=O)NC1CCCCC1,-8,nt,nt,-1,nt,nt
Cc1cccc(NC(=O)c2ccc(Cl)c(S(=O)(=O)N3CCCC3)c2)n1,-5,28,-16,3,-26,1
CCOC(=O)/C(C#N)=C/C=C1\C=Cc2ccccc2N1CC,11,64,-5,17,-18,2
CN1C(=O)[C@@]2(O[C@H]3C=CC=CN3C3=C2C(=O)CCC3)c2cc([N+](=O)[O-])ccc21,1,nt,nt,0,nt,nt
O=C(CN1CCN(S(=O)(=O)N2CCCCC2)CC1)Nc1ccc(Cl)c(Cl)c1,20,21,32*,10,-5,3
Cc1cc(C)cc(OCC(=O)N2N=C(C(F)(F)F)CC2(O)C(C)(C)C)c1 (stereo not drawn),19,8,40*,12,8,8
Nc1ccc(Nc2ccc([N+](=O)[O-])cc2[N+](=O)[O-])cc1,16,36,0,0,-15,4
O=C(NCc1ccco1)C(c1ccccc1)N(C(=O)Cc1cccs1)c1ccccc1F (stereo not drawn),58*,38,-15,10,-24,0
CCOc1ccc(NC(=O)CCC(=O)NNC(=O)COc2ccc(C)cc2)cc1,11,-8,-6,3,-9,-1
C=CC[C@@H](CC(=O)N[C@@H](CO)Cc1ccccc1)C(=O)N[C@H](COC(=O)[C@H](CC=C)CC(=O)OC(C)(C)C)Cc1c[nH]c2ccccc12,52*,10,2,13,47,7
CCOc1ccc(N(CC(=O)Nc2cccc(Cl)c2)S(=O)(=O)c2c(C)noc2C)cc1,18,18,40*,-2,-5,6
SMILES,TAAR1 antagonist,OX1R antag-1,CHO parental Ca,TAAR1 ag,OX1R antag-2,NTR1 ag
CC(=O)OC[C@@H]1CN(Cc2cccc(C(F)(F)F)c2)C[C@H](n2cnc3c(NCc4ccco4)ncnc32)O1,56*,nt,nt,9,nt,nt
COc1ccc(C2C(C(=O)c3cccs3)=C(O)C(=O)N2CCN2CCOCC2)c(OC)c1 (stereo not drawn),-3,8,-18,0,-18,-2
Cc1ccc(CNS(=O)(=O)c2c(C(=O)N3CCCCC3)c(C)n(C)c2C)o1,0,6,-11,0,-10,0
Cc1nn(S(=O)(=O)c2cccs2)c(C)c1Sc1ccc([N+](=O)[O-])cc1,45,56,41*,1,21,1
COc1ccc2cc(C(=O)C3CCCN(Cc4cnc(N5CCOCC5)s4)C3)ccc2c1 (stereo not drawn),7,34,-12,40*,-22,3
[O-][n+]1cccc2c(Br)cc(Br)c(O)c21,4,44,30*,6,13,1
Cc1c(C(=O)NN)nn(-c2ccc(F)cc2)c(=O)c1C#N,-4,48*,0,4,-10,0
CC(C)CC(=O)N=Nc1c(O)[nH]c2ccccc12,-12,53*,-5,1,-10,-2
CC(C)n1c(O)c(N=NC(=O)CNC(=O)Cc2ccc(Cl)cc2)c2ccccc21,18,6,-28,2,-25,3
CC(=O)Nc1cccc(NC(=O)c2oc3ccccc3c2C)c1,24,62*,-8,19,11,2
Cc1cc(C(=O)CSc2nc3ccc(Cl)cc3[nH]2)c(C)n1CC1CCCO1 (stereo not drawn),43,88*,45*,12,42,6
CC1=NC2=CC=CC3=NC(C(Cl)(Cl)Cl)=NC(=N1)N23,-10,nt,nt,2,nt,nt
C[C@H]1CNC(=O)c2c(C(=O)N[C@@H](Cc3c[nH]c4ccccc34)C(=O)OC(C)(C)C)ncn21,-6,nt,nt,3,nt,nt
Cn1cnc2ccc([N+](=O)[O-])cc2c1=O,9,75*,-7,1,-13,2
CC(=O)c1cccc(NC(=O)c2cccc(S(=O)(=O)N3CCOCC3)c2)c1,-3,9,-16,1,-7,1
NC1=C(Cl)C(=O)c2ccccc2C1=O,-11,nt,nt,3,nt,nt
CCn1c2ccccc2c2cc(CNCc3ccc(OC)cc3OC)ccc21,3,22,-13,46*,16,29
COc1cc(NC(=O)NCCN2CCN(c3ccc(Cl)cc3)CC2)ccc1C,36,1,14,48*,17,-1
O=C(Cc1c[nH]c2ccccc12)Nc1ccc(Nc2ccncc2)cc1,-6,nt,nt,1,nt,nt
Cc1ccc(-n2nnnc2SCc2nnc(-c3ccccc3Br)o2)c(C)c1,17,44*,25,4,63*,2
CC(C)N(C(=O)CSc1nc2ccccc2n1Cc1ccccc1)C(C)C,3,32,-17,3,-33,3
